# From ChEMBL document CHEMBL1127046, “Antitumor agents. 3. Synthesis and biological activity of 4 beta-alkyl derivatives containing hydroxy, amino, and amido groups of 4'-O-demethyl-4-desoxypodophyllotoxin as antitumor agents” (J Med Chem, 1993)
# Assays:
# [1] = test system: Lewis lung carcinoma cell line; test: Percentage inhibition of tumor growth at the lewis lung dose of 7 (mg/kg/ day); format: functional, Mus musculus
# Method in brief: (§1)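 Lewis lung carcinoma fragments (2 mm3) implanted sc into male BDF1 mice (5 weeks) on day 0. Compound given iv on days 4–8, in saline or saline with 3.5% DMSO and 6.5% Tween 80. Seven mice per group, 10 controls. Percent inhibition from mean tumour weight versus control on day 17; p<0.05, 0.01 or 0.001 versus control.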
# P388 [2] = test: Antitumor activity in vivo expressed as the percentage increase in life span at the P388 dose of 1..3 (mg/kg/day); format: functional, Mus musculus
# Method in brief: (§2)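 P388 leukaemia, 1 × 10^6 cells given sc to male CDF1 mice (5 weeks old) on day 0. Drug was dosed iv on days 1–5 in saline with 3.5% DMSO and 6.5% Tween 80. Groups had 7 mice; controls had 10. ILS was calculated from mean survival time of treated versus control mice, excluding 30-day survivors.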
# Tubulin = Tubulin (Bos taurus, UniProt Q6B856+Q862L2+Q862F3); test: Drug concentration needed to produce a 50% reduction of bovine brain tubulin polymerization relative to the control
# [3] = Inhibition of growth of colon carcinoma COLO 2-1 cell line; format: functional; conditions: Homo sapiens, read-out: ED50 (the source's name)
# Method in brief: (§3)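 Cells were seeded and cultured for 24 h, then exposed to drug for 96 or 4 h. Cells were counted by hemocytometer. IC50 is the concentration giving a 50% reduction in cell number relative to control.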
# [4] = Inhibition of growth of hepatoma HLF cell line; format: functional; conditions: Homo sapiens, read-out: ED50 (the source's name); method in brief: as §3
# SBC-3 = test: Inhibition of growth of lung small cell carcinoma SBC-3 cell line; format: functional; conditions: Homo sapiens, read-out: ED50 (the source's name)
# Method in brief: (§4)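 Human tumour cell lines plated and grown 24 h in a CO2 incubator, then exposed to compound for 96 or 4 h. Cells counted by hemocytometer. IC50 is the concentration giving 50% reduction in cell number versus untreated control.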
# [5] = test system: Lewis lung carcinoma cell line; test: Increased life span at the lewis lung dose of 7 (mg/kg/day); format: functional, Mus musculus
# [6] = test system: Lewis lung carcinoma cell line; test: Mean body weight change after inoculation of 3.2 x 10 e 5 cells iv and administration of compounds iv from days 1-5 at the dose of 1.3 (mg/kg/day); format: functional, Mus musculus
# Method in brief: (§5)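 Male BDF1 mice (5 weeks) given 3.2 x 10^5 Lewis lung carcinoma cells iv on day 0, then dosed iv on days 1–5. Seven mice per group, 14 controls. Mean body weight change (g) taken from day 0 to day 6.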
# [7] = test system: Lewis lung carcinoma cell line; test: Mean body weight change after inoculation of 3.2 x 10 e 5 cells iv and administration of compounds iv from days 1-5 at the dose of 0.77 (mg/kg/day); format: functional, Mus musculus; method in brief: as §5
# [8] = test system: Lewis lung carcinoma cell line; test: Mean body weight change after inoculation of 3.2 x 10 e 5 cells iv and administration of compounds iv from days 1-5 at the dose of 7 (mg/kg/day); format: functional, Mus musculus; method in brief: as §5
# [9] = Inhibition of growth of lung non-small cell carcinoma PC-7 cell line; format: functional; conditions: Homo sapiens, read-out: ED50 (the source's name); method in brief: as §3
# [10] = test system: Lewis lung carcinoma cell line; test: Increased life span at the lewis lung dose of 0.77 (mg/kg/day); format: functional, Mus musculus
# Mus musculus = test: The number of mice survived for 30 days at the dose of 5 (mg/kg/day); format: functional
# P388 [11] = test: Antitumor activity in vivo expressed as the percentage increase in life span at the P388 dose of 4 (mg/kg/day); format: functional, Mus musculus; method in brief: as §2
# [12] = test system: Lewis lung carcinoma cell line; test: Increased life span at the lewis lung dose of 2.3 (mg/kg/day); format: functional, Mus musculus
# A549 [13] = test: Inhibition of growth lung non-small cell carcinoma A-549 cell line; format: functional; conditions: Homo sapiens, read-out: ED50 (the source's name); method in brief: as §3
# [14] = test system: Lewis lung carcinoma cell line; test: Percentage inhibition of tumor growth at the lewis lung dose of 4 (mg/kg/ day); format: functional, Mus musculus; method in brief: as §1
# [15] = test system: Lewis lung carcinoma cell line; test: Mean body weight change after inoculation of 3.2 x 10 e 5 cells iv and administration of compounds iv from days 1-5 at the dose of 2.3 (mg/kg/day); format: functional, Mus musculus; method in brief: as §5
# [16] = test system: Lewis lung carcinoma cell line; test: Increased life span at the lewis lung dose of 1.3 (mg/kg/day); format: functional, Mus musculus
# [17] = Inhibition of growth of renal cancer G-402 cell line; format: functional; conditions: Homo sapiens, read-out: ED50 (the source's name); method in brief: as §4
# P388 [18] = test: Antitumor activity in vivo expressed as the percentage increase in life span at the P388 dose of 2.3 (mg/kg/day); format: functional, Mus musculus; method in brief: as §2
# [19] = test system: Lewis lung carcinoma cell line; test: Increased life span at the lewis lung dose of 4 (mg/kg/day); format: functional, Mus musculus
# COLO 320DM [20] = test: Inhibition of growth of colon cancer COLO 320DM cell line; format: functional; conditions: Homo sapiens, read-out: ED50 (the source's name); method in brief: as §3
# [21] = Inhibition of growth of lung small cell carcinoma RERF-LC-MA cell line; format: functional; conditions: Homo sapiens; read-out: ED50 (the source's name); method in brief: as §3
# ACHN = test: Inhibition of growth of renal cancer ACHN cell line; format: functional; conditions: Homo sapiens, read-out: ED50 (the source's name); method in brief: as §4
# [22] = Inhibition of DNA topoisomerase II from rat liver measured as 50% reduction in the amount of minicircle DNA relative to the control
# [23] = test system: Lewis lung carcinoma cell line; test: Mean body weight change after inoculation of 3.2 x 10 e 5 cells iv and administration of compounds iv from days 1-5 at the dose of 4 (mg/kg/day); format: functional, Mus musculus; method in brief: as §5
# Homo sapiens = species on record: Homo sapiens; test: Inhibition of growth of hepatoma HLE cell line; format: functional; conditions: read-out: ED50 (the source's name); method in brief: as §3
# [24] = test system: Lewis lung carcinoma cell line; test: Percentage inhibition of tumor growth at the dose of 4 (mg/kg/ day); format: functional, Mus musculus; method in brief: as §1
# [25] = test system: Lewis lung carcinoma cell line; test: Percentage inhibition of tumor growth at the dose of 2.3 (mg/kg/ day); format: functional, Mus musculus; method in brief: as §1
# [26] = test system: Lewis lung carcinoma cell line; test: Antitumor activity in vivo expressed as the percentage increase in life span at the lewis lung dose of 4 (mg/kg/day); format: functional, Mus musculus
# [27] = test system: Lewis lung carcinoma cell line; test: Antitumor activity in vivo expressed as the percentage increase in life span at the lewis lung dose of 1.3 (mg/kg/day); format: functional, Mus musculus
# A549 [28] = test: Inhibition of growth of lung non-small cell carcinoma A-549 cell line; format: functional; conditions: Homo sapiens, read-out: ED50 (the source's name); method in brief: as §3
# P388 [29] = test: Increased life span at the P388 dose of 2.3 (mg/kg/day); format: functional, Mus musculus; method in brief: as §2
# L1210 [30] = test: The number of mice survived for 30 days at the dose of 2.5 (mg/kg/day); format: functional, Mus musculus
# P388 [31] = test: Increased life span at the P388 dose of 0.8 (mg/kg/day); format: functional, Mus musculus; method in brief: as §2
# P388 [32] = test: Cytotoxicity against P388 leukemia; format: functional, cell-based; conditions: Mus musculus
# L1210 [33] = test: Antitumor activity in vivo expressed as the percentage increase in life span at the dose of 2.5 (mg/kg/day); format: functional, Mus musculus
# [34] = test system: Lewis lung carcinoma cell line; test: Antitumor activity in vivo expressed as the percentage increase in life span at the lewis lung dose of 0.77 (mg/kg/day); format: functional, Mus musculus
# COLO 320DM [35] = test: Inhibition of growth of colon carcinoma COLO 320DM cell line; format: functional; conditions: Homo sapiens, read-out: ED50 (the source's name); method in brief: as §3
# P388 [36] = test: Increased life span at the P388 dose of 1.3 (mg/kg/day); format: functional, Mus musculus; method in brief: as §2
# [37] = test system: Lewis lung carcinoma cell line; test: Antitumor activity in vivo expressed as the percentage increase in life span at the lewis lung dose of 2.3 (mg/kg/day); format: functional, Mus musculus
Compound,IC50 (Tubulin),EC50 [3],EC50 [4],EC50 (SBC-3),bwc [6],bwc [7],EC50 [9],bwc [15],EC50 [17],EC50 [21],EC50 (ACHN),IC50 [22],bwc [23],EC50 (Homo sapiens),further results
COc1cc([C@@H]2c3cc4c(cc3[C@@H](CCN(C)CCN3CCCCC3)C3COC(=O)[C@@H]32)OCO4)cc(OC)c1O.Cl.Cl (stereo partly specified),> 167 µM,29 µg/mL,4 µg/mL,0.54 µg/mL,0.1 g,0.7 g,4.4 µg/mL,-0.6 g,0.35 µg/mL,27 µg/mL,2.7 µg/mL,60.9 µM,-1 g,0.36 µg/mL,Inhibition [1]: 97%; ILS max (P388 [2]): 131%; ILS max [5]: 55%; bwc [8]: -3.5 g; ILS max [10]: 20%; Survivors (Mus musculus): 6; ILS max (P388 [11]): 259%; ILS max [12]: 75%; EC50 (A549 [13]): 1.8 µg/mL; Inhibition [14]: 72%; ILS max [16]: 14%; ILS max (P388 [18]): 165%; ILS max [19]: 108%; EC50 (COLO 320DM [20]): 3.2 µg/mL
COc1cc([C@@H]2c3cc4c(cc3[C@@H](CCN(C)CCN(C)C)C3COC(=O)[C@@H]32)OCO4)cc(OC)c1O.Cl.Cl (stereo partly specified),> 99 µM,13 µg/mL,2.8 µg/mL,0.41 µg/mL,0.2 g,0.44 g,3.5 µg/mL,-0.7 g,0.33 µg/mL,14 µg/mL,2 µg/mL,32.5 µM,-2.9 g,0.23 µg/mL,Inhibition [24]: 95%; Inhibition [25]: 51%; ILS max [26]: 209%; ILS max [27]: 72%; EC50 (A549 [28]): 0.82 µg/mL; ILS max (P388 [29]): 236%; Survivors (L1210 [30]): 6; ILS max (P388 [31]): 116%; IC50 (P388 [32]): 0.001 µM; ILS max (L1210 [33]): 103%; ILS max [34]: 38%; EC50 (COLO 320DM [35]): 2 µg/mL; ILS max (P388 [36]): 196%; ILS max [37]: 90%
